Experimental data reported in ChEMBL document CHEMBL3872233, “Topical Treatment of Leishmania tropica Infection Using (-)-α-Bisabolol Ointment in a Hamster Model: Effectiveness and Safety Assessment” (J Nat Prod, 2016).
Activity calls are given as the source filed them. The calls are words filed in the database; no cut-off is given here.

What was measured:
Syrian golden hamster [1] = test: Toxicity in Syrian hamster infected with Leishmania tropica MHOM/MA/1988/LEM1314 promastigotes assessed as mean serum ALP levels at 2.5 % administered tropically on footpad for 3 weeks starting at week 7 post infection measured 1 week post last dose (reference value: 14.4 +/- 0.9 U/L); type: organism-based, Mesocricetus auratus; settings: in vivo, topical_or_ocular, 168 h
Syrian golden hamster [2] = test: Toxicity in Syrian hamster infected with Leishmania tropica MHOM/MA/1988/LEM1314 promastigotes assessed as diarrhea at 200 mg/kg administered through oral gavage for 3 weeks starting at week 7 post infection measured during compound dosing or measured 1 week post last dose; type: organism-based, Mesocricetus auratus; settings: in vivo, 168 h
Procedure, shortened: (§1)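 Infected hamsters were treated daily for 21 days from week 7 post-infection (ointment 1–5%, 200 mg/kg gavage, or intralesional meglumine antimoniate 2 mg SbV/kg). Clinical signs and body weight were monitored during treatment and a 7-day follow-up. After sacrifice, liver and spleen were weighed and serum ALP, ALT, creatinine, urea and AST were measured with kits, compared with untreated infected animals.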

Leishmania tropica [3] = test: (§2) Antileishmanial activity against Leishmania tropica MHOM/MA/1988/LEM1314 promastigotes infected in Syrian hamster assessed as reduction in lesion thickness at 2.5 % administered once daily tropically on footpad for 3 weeks starting at week 7 post infection measured 1 week post last dose relative to control; type: functional; design: scale not given: the % may be the effect or the level left
Procedure, shortened: (§3)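 L. tropica stationary-phase promastigotes (3 × 10^7 in 50 μL PBS) injected into the left hind footpad. Treatment began at week 7 (+75% footpad thickness) and ran daily for 21 days, n = 10/group. Routes were 50 mg ointment on the lesion (cetyl alcohol/lanolin/petrolatum base), gavage in olive oil, or intralesional meglumine antimoniate 2 mg SbV/kg. Lesion thickness was measured weekly against base-only ointment; sacrifice was 1 week after the last dose.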

Leishmania tropica [4] = test: as §2, with “parasite load in spleen” for “lesion thickness”, “5” for “2.5”, “dose by qPCR analysis” for “dose”; type: functional
Procedure, shortened: (§4)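 Hamsters were infected in the footpad and treated daily for 21 days from week 7 post-infection, n = 10/group, and sacrificed 1 week after the last dose. Footpad skin, liver and spleen DNA was assayed by L. tropica-specific TaqMan qPCR (chromosome 29 target), in triplicate with 50 ng DNA per 25 μL reaction. Load was interpolated from Ct on a calibration curve of promastigote DNA, relative to base-ointment controls.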

Leishmania tropica [5] = test: as §2, with “[…]” for “2.5 %”, “through oral gavage” for “tropically on footpad”; type: functional; design: scale not given: the % may be the effect or the level left; procedure, shortened: as §3
Syrian golden hamster [6] = test: Toxicity in Syrian hamster infected with Leishmania tropica MHOM/MA/1988/LEM1314 promastigotes assessed as liver weight at 2.5 % administered tropically on footpad for 3 weeks starting at week 7 post infection measured 1 week post last dose (reference value: 3.3 +/- 0.2 g); type: organism-based, Mesocricetus auratus; settings: in vivo, topical_or_ocular, 168 h; procedure, shortened: as §1
Leishmania tropica [7] = test: (§5) Antileishmanial activity against Leishmania tropica MHOM/MA/1988/LEM1314 promastigotes infected in Syrian hamster assessed as reduction in parasite load in spleen at 2 mg/kg administered intralesionally once daily on footpad for 3 weeks starting at week 7 post infection measured 1 week post last dose by qPCR analysis relative to control; type: functional, organism-based; procedure, shortened: as §4
Syrian golden hamster [8] = test: Toxicity in Syrian hamster infected with Leishmania tropica MHOM/MA/1988/LEM1314 promastigotes assessed as stress at 200 mg/kg administered through oral gavage for 3 weeks starting at week 7 post infection measured during compound dosing or measured 1 week post last dose; type: organism-based, Mesocricetus auratus; settings: in vivo, 168 h
Procedure, shortened: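 Infected hamsters (footpad, 3 × 10^7 promastigotes) were gavaged daily for 21 days from week 7 post-infection at 200 mg/kg in olive oil, n=10.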

Syrian golden hamster [9] = test: Toxicity in Syrian hamster infected with Leishmania tropica MHOM/MA/1988/LEM1314 promastigotes assessed as liver weight at 200 mg/kg administered through oral gavage for 3 weeks starting at week 7 post infection measured 1 week post last dose (reference value: 3.3 +/- 0.2 g); type: organism-based, Mesocricetus auratus; settings: in vivo; procedure, shortened: as §1
Syrian golden hamster [10] = test: Toxicity in Syrian hamster assessed as spleen weight at 500 mg/kg administered through oral gavage for 28 days (reference value: 179.4 +/- 19.8 mg); type: organism-based, Mesocricetus auratus; settings: in vivo, 672 h
Syrian golden hamster [11] = test: Toxicity in Syrian hamster assessed as pain at 500 mg/kg, po or 5 % administered tropically on footpad for 28 days; type: organism-based, Mesocricetus auratus; settings: in vivo, 672 h
Syrian golden hamster [12] = test: Toxicity in Syrian hamster infected with Leishmania tropica MHOM/MA/1988/LEM1314 promastigotes assessed as liver weight at 1 % administered tropically on footpad for 3 weeks starting at week 7 post infection measured 1 week post last dose (reference value: 3.3 +/- 0.2 g); type: organism-based, Mesocricetus auratus; settings: in vivo, topical_or_ocular, 168 h; procedure, shortened: as §1
Syrian golden hamster [13] = test: Toxicity in Syrian hamster assessed as liver weight at 5 % administered tropically on footpad for 28 days (reference value: 4.1 +/- 0.7 g); type: organism-based, Mesocricetus auratus; settings: in vivo, topical_or_ocular, 672 h
Leishmania tropica [14] = test: Antileishmanial activity against Leishmania tropica MHOM/MA/1988/LEM1314 promastigotes infected in Syrian hamster assessed as reduction in amastigote levels in foodpad skin macerate at […] administered once daily through oral gavage for 3 weeks starting at week 7 post infection measured 1 week post last dose by Giemsa staining-based method; type: functional
Syrian golden hamster [15] = test: Toxicity in Syrian hamster infected with Leishmania tropica MHOM/MA/1988/LEM1314 promastigotes assessed as urea levels at 5 % administered tropically on footpad for 3 weeks starting at week 7 post infection measured 1 week post last dose (reference value: 32.5 +/- 0.8 mg/dl); type: organism-based, Mesocricetus auratus; settings: in vivo, topical_or_ocular, 168 h
Syrian golden hamster [16] = test: Toxicity in Syrian hamster assessed as mean serum ALP levels at 500 mg/kg administered through oral gavage for 28 days (reference value: 14.4 +/- 2 U/L); type: organism-based, Mesocricetus auratus; settings: in vivo, 672 h
Leishmania tropica [17] = test: as §5, with “foodpad skin” for “spleen”, “5 %” for “2 mg/kg”, “administered” for “administered intralesionally”, “daily tropically” for “daily”; type: functional; design: scale not given: the % may be the effect or the level left; procedure, shortened: as §4
Syrian golden hamster [18] = test: Toxicity in Syrian hamster assessed as footpad edema at 500 mg/kg, po or 5 % administered tropically on footpad for 28 days; type: organism-based, Mesocricetus auratus; settings: in vivo, 672 h
Syrian golden hamster [19] = test: Toxicity in Syrian hamster infected with Leishmania tropica MHOM/MA/1988/LEM1314 promastigotes assessed as mean serum creatinine levels at 5 % administered tropically on footpad for 3 weeks starting at week 7 post infection measured 1 week post last dose (reference value: 0.19 mg/dl); type: organism-based, Mesocricetus auratus; settings: in vivo, topical_or_ocular, 168 h
Syrian golden hamster [20] = test: Toxicity in Syrian hamster infected with Leishmania tropica MHOM/MA/1988/LEM1314 promastigotes assessed as mean serum ALT levels at 200 mg/kg administered through oral gavage for 3 weeks starting at week 7 post infection measured 1 week post last dose (reference value: 81.6 +/- 4.9 U/L); type: organism-based, Mesocricetus auratus; settings: in vivo, 168 h
Syrian golden hamster [21] = test: Toxicity in Syrian hamster infected with Leishmania tropica MHOM/MA/1988/LEM1314 promastigotes assessed as mean serum ALP levels at 5 % administered tropically on footpad for 3 weeks starting at week 7 post infection measured 1 week post last dose (reference value: 14.4 +/- 0.9 U/L); type: organism-based, Mesocricetus auratus; settings: in vivo, topical_or_ocular, 168 h
Syrian golden hamster [22] = test: Toxicity in Syrian hamster infected with Leishmania tropica MHOM/MA/1988/LEM1314 promastigotes assessed as urea levels at 200 mg/kg administered through oral gavage for 3 weeks starting at week 7 post infection measured 1 week post last dose (reference value: 32.5 +/- 0.8 mg/dl); type: organism-based, Mesocricetus auratus; settings: in vivo, 168 h
Syrian golden hamster [23] = test: Toxicity in Syrian hamster assessed as liver weight at 500 mg/kg administered through oral gavage for 28 days (reference value: 4.1 +/- 0.7 g); type: organism-based, Mesocricetus auratus; settings: in vivo, 672 h

In the case of CC(C)=CCC[C@](C)(O)[C@@H]1CC=C(C)CC1 [LEVOMENOL], the Activity (Syrian golden hamster [1]) is reported as 13.3 U/L, the Activity (Syrian golden hamster [2]) is reported as “Non-Toxic” and the Activity (Leishmania tropica [3]) is reported as 56.4%. The Activity (Leishmania tropica [4]) was “Active”, the Activity (Leishmania tropica [5]) was 62.5% and the Activity (Syrian golden hamster [6]) was 3.3 g. The Activity (Leishmania tropica [7]) was “Active”, the Activity (Syrian golden hamster [8]) was “Non-Toxic” and the Activity (Syrian golden hamster [9]) was 3 g. The Activity (Syrian golden hamster [10]) was 181.2 mg, the Activity (Syrian golden hamster [11]) was “Non-Toxic” and the Activity (Syrian golden hamster [12]) was 3.2 g. The Activity (Syrian golden hamster [13]) was 3.4 g, the Activity (Leishmania tropica [14]) was “Active” and the Activity (Syrian golden hamster [15]) was 34.2 mg/dL. For the same compound, the Activity (Syrian golden hamster [16]) was 14.7 U/L, the Activity (Leishmania tropica [17]) was 82% and the Activity (Syrian golden hamster [18]) was “Non-Toxic”. For the same compound, the Activity (Syrian golden hamster [19]) was 0.18 mg/dL, the Activity (Syrian golden hamster [20]) was 81.6 U/L and the Activity (Syrian golden hamster [21]) was 14.7 U/L. The Activity (Syrian golden hamster [22]) was 34.4 mg/dL and the Activity (Syrian golden hamster [23]) was 3.5 g.
